Source: ChEMBL document CHEMBL1135980, “Novel angular benzophenazines: dual topoisomerase I and topoisomerase II inhibitors as potential anticancer agents” (J Med Chem, 2002)

Tests used:
NCI-H69 [1] = test: Rf is the resistance factor and is the ratio of the IC50 on the resistant cell line over the IC50 on the parental H69/P cell line; type: functional, Homo sapiens
How it was run: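 Resistance factor computed as IC50 in H69/LX4 (Pgp-overexpressing) divided by IC50 in H69/P. Both IC50s come from a 5-6 day Alamar Blue proliferation assay.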

NCI-H69 [2] = test: Cytotoxicity measured using the drug resistant, P-glycoprotein (Pgp) expressing human small cell lung carcinoma cell line H69/LX4; type: functional, cell-based
How it was run: (§1)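 H69/P (parental) or H69/LX4 (P-glycoprotein-overexpressing) human SCLC cells; compound added, then 5-6 days incubation; proliferation read with Alamar Blue.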

NCI-H69 [3] = test: Cytotoxicity measured using the H69 parental (H69/P) human small cell lung carcinoma cell line; type: functional, cell-based; how it was run: as §1

Compound | Rf (NCI-H69 [1]) | IC50 (NCI-H69 [2]) [nM] | IC50 (NCI-H69 [3]) [nM]
CN(C)CCNC(=O)c1cccc2nc3ccc4c(OCC#N)cccc4c3nc12 | 0.9 | 24 | 28
COc1ccc2ccc3nc4cccc(C(=O)NCCN(C)C)c4nc3c2c1 | 1 | 112 | 110
COc1cccc2c1ccc1nc3cccc(C(=O)NC(CO)CN(C)C)c3nc12 (centres undefined) | 1.2 | 28 | 23
CN(C)CCNC(=O)c1cccc2nc3ccc4c(OCCCC#N)cccc4c3nc12 | 1.5 | 58 | 39
CN(C)CCNC(=O)c1cccc2nc3ccc4c(N(C)C)cccc4c3nc12 | 1.2 | 925 | 778
COc1cccc2c1ccc1nc3cccc(C(=O)N[C@H](CO)CN(C)C)c3nc12 | 1.2 | 25 | 20
CN(C)CCNC(=O)c1cccc2nc3ccc4c(N)cccc4c3nc12 | 1.7 | 193 | 111
COc1cccc2c1ccc1nc3ccc(N)c(C(=O)NCCN(C)C)c3nc12 | 0.85 | 29 | 34
COc1cccc2c1ccc1nc3c(C)ccc(C(=O)NCCN(C)C)c3nc12 | 1.9 | 168 | 87
COc1cccc2c1ccc1nc3cc(Br)cc(C(=O)NCCN(C)C)c3nc12 | 0.6 | 100 | 159
COc1cccc2c1ccc1nc3cccc(C(=O)NCCN4CCCCC4)c3nc12 | 2.1 | 330 | 156
CN(C)CCCOc1cccc2c1ccc1nc3cccc(C(=O)NCCN(C)C)c3nc12 | 0.8 | 91 | 116
Cc1cccc2c1ccc1nc3cccc(C(=O)NCCN(C)C)c3nc12 | 0.8 | 98 | 117
CN(C)CCNC(=O)c1cccc2nc3ccc4c(OCC(=O)O)cccc4c3nc12 | >1.3 | > 5000 | 3840
CCN(CC)CCNC(=O)c1cccc2nc3ccc4c(OC)cccc4c3nc12 | 2.4 | 1000 | 412
CN(C)CCNC(=O)c1cccc2nc3ccc4c(OCCN5CCOCC5)cccc4c3nc12 | 2.4 | 236 | 99
CN(C)CCNC(=O)c1cccc2nc3ccc4c(Br)cccc4c3nc12 | 2.2 | 171 | 77
CN(C)CCNC(=O)c1cccc2nc3ccc4c(C(=O)O)cccc4c3nc12 |  | > 5000 | > 5000
COc1cccc2c1ccc1nc3ccc(O)c(C(=O)NCCN(C)C)c3nc12 | 1 | 107 | 103
CNCCNC(=O)c1cccc2nc3ccc4c(OC)cccc4c3nc12 | 2.4 | 234 | 99
COc1cccc2c1ccc1nc3cccc(C(=O)NC(Cc4ccccc4)CN(C)C)c3nc12 (centres undefined) | 1.1 | 513 | 478
CN(C)CCNC(=O)c1cccc2nc3ccc4ccc(O)cc4c3nc12 | 3.3 | 282 | 86
COc1cccc2c1ccc1nc3cccc(C(=O)NCCN(CCO)CCO)c3nc12 | 5.5 | 3380 | 614
CN(C)CCNC(=O)c1cccc2nc3ccc4c(OCCO)cccc4c3nc12 | 0.8 | 235 | 303
CNS(=O)(=O)c1cccc2c1ccc1nc3cccc(C(=O)NCCN(C)C)c3nc12 | >7.8 | > 5000 | 638

Compound | Rf (NCI-H69 [1]) | IC50 (NCI-H69 [2]) [nM] | IC50 (NCI-H69 [3]) [nM]
COc1cccc2c1ccc1nc3cccc(C(=O)N[C@@H](CN(C)C)[C@H](C)O)c3nc12 | 1 | 19 | 19
COc1cccc2c1ccc1nc3cccc(C(=O)NCC(CN(C)C)N(C)C)c3nc12 (centres undefined) | 3.8 | 480 | 126
COc1cccc2c1ccc1nc3cccc(C(=O)N[C@@H](C)CN(C)C)c3nc12 | 1.3 | 121 | 96
COC(=O)C(CN(C)C)NC(=O)c1cccc2nc3ccc4c(OC)cccc4c3nc12 (centres undefined) | >10 | > 5000 | 468
CC(C)Oc1cccc2c1ccc1nc3cccc(C(=O)NCCN(C)C)c3nc12 | 2.1 | 874 | 420
COc1ccc2nc3ccc4c(OC)cccc4c3nc2c1C(=O)NCCN(C)C | 1.4 | 3620 | 2640
COc1cccc2c1ccc1nc3cccc(C(=O)NCCN4CCOCC4)c3nc12 | 1.7 | 1000 | 597
CN(C)CCNC(=O)c1cccc2nc3ccc4c(F)cccc4c3nc12 | 0.7 | 78 | 111
CC(=O)Nc1cccc2c1ccc1nc3cccc(C(=O)NCCN(C)C)c3nc12 | >10.7 | > 5000 | 468
CSc1cccc2c1ccc1nc3cccc(C(=O)NCCN(C)C)c3nc12 | 0.8 | 94 | 121
COc1cccc2c1ccc1nc3cccc(C(=O)NCCCN(C)C)c3nc12 | 1.3 | 597 | 470
COc1cccc2c1ccc1nc3cccc(C(=O)NC(CN(C)C)C(C)C)c3nc12 (centres undefined) | 0.7 | 25 | 35
COCCOc1cccc2c1ccc1nc3cccc(C(=O)NCCN(C)C)c3nc12 | 1.4 | 124 | 90
CN(C)CCNC(=O)c1cccc2nc3ccc4cc([N+](=O)[O-])ccc4c3nc12 | 1.4 | 69 | 49
CN(C)CCNC(=O)c1cccc2nc3ccc4c(N(S(C)(=O)=O)S(C)(=O)=O)cccc4c3nc12 | >2.3 | > 5000 | 2140
CN(C)CCNC(=O)c1cccc2nc3ccc4ccc([N+](=O)[O-])cc4c3nc12 | 1.1 | 102 | 94
COc1cccc2c1ccc1nc3cccc(C(=O)NCCN4CCCC4)c3nc12 | 1.9 | 77 | 40
CC(=O)COc1cccc2c1ccc1nc3cccc(C(=O)NCCN(C)C)c3nc12 | 3.1 | 138 | 45
COC(=O)c1cccc2c1ccc1nc3cccc(C(=O)NCCN(C)C)c3nc12 | 0.9 | 91 | 103
CN(C)CCNC(=O)c1c(O)ccc2nc3ccc4c(O)cccc4c3nc12 | 1.3 | 25 | 19
CN(C)CCNC(=O)c1cccc2nc3ccc4c(CO)cccc4c3nc12 | 3.6 | 423 | 117
CCC(CN(C)C)NC(=O)c1cccc2nc3ccc4c(OC)cccc4c3nc12 (centres undefined) | 1.1 | 118 | 107
CNc1ccc2nc3ccc4c(OC)cccc4c3nc2c1C(=O)NCCN(C)C | 1.1 | 143 | 127
COc1ccc2c(ccc3nc4cccc(C(=O)NCCN(C)C)c4nc32)c1OC | 1.8 | 804 | 436
COc1cccc2c1ccc1nc3cccc(C(=O)NC(CN(C)C)C(=O)O)c3nc12 (centres undefined) | >23 | > 5000 | 211
